According to the array DNA melting data of Ke et al. (doi:10.1101/2024.01.08.574731):

Columns and labels:
[1] = melting temperature; fluorescence melt of hairpins on a sequencing array, two-state fit, raised by 9.35 °C to match UV melts; details: sodium 0.088 M
How it was run: (§1)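 Hairpins were imaged by Cy3 fluorescence on a sequenced MiSeq flow cell with annealed Cy3 and quencher oligos, in 50 mM Na-HEPES pH 8.0, 25 mM NaCl, in 2.5 °C steps up to 60 °C. Bootstrapped two-state fits of normalised signals gave melting temperature and folding enthalpy. Four replicates were combined by inverse variance, and fitted temperatures were raised by 9.35 °C to match UV melts.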

[2] = folding enthalpy; higher = less favourable; fluorescence melt of hairpins on a sequencing array, two-state fit; details: sodium 0.088 M
How it was run: as §1

Sequence | Tm [1] | folding enthalpy [2]
GATGTCCGAAAGGATATC (((.(((....))).))) | 52.3 °C | -35.6 kcal/mol
GATGTCGAAAGACATC ((((((....)))))) | 66.3 °C | -36.3 kcal/mol
GATGTCGGAAACGACACC (.(((((....))))).) | 40.4 °C | -11.4 kcal/mol
GATGTGCCGAAAGGCATC (((..(((....)))))) | 36.1 °C | -8.04 kcal/mol
GATGTGGCGAAAGCCATC (((..(((....)))))) | 38.5 °C | -8.76 kcal/mol
GATGTGGGAAACCACATC (((((((....))))))) | 60.9 °C | -42.1 kcal/mol
GATGTGGGAAACCGCATC ((((.((....)).)))) | 51.9 °C | -46.4 kcal/mol
GATGTTGGAAACAATATC (((.(((....))).))) | 37.5 °C | -27.1 kcal/mol
GATGTTGGAAACAATGTC ((..(((....)))..)) | 31.1 °C | -17.1 kcal/mol
GATGTTGGAAACAGCATC ((((.((....)).)))) | 45.5 °C | -25 kcal/mol
GATTACCGAAAGGTTATC (((.(((....))).))) | 42.4 °C | -26.1 kcal/mol
GATTACGAAAGTAGAATC ((((((....)))..))) | 27.4 °C | -14.4 kcal/mol
GATTACGGAAACGTAATC (((((((....))))))) | 55.5 °C | -50.2 kcal/mol
GATTAGCGAAAGCTTATC (((.(((....))).))) | 39.1 °C | -20.5 kcal/mol
GATTATGGAAACATAATC (((((((....))))))) | 49.1 °C | -38.2 kcal/mol
GATTATGGAAACGTAATC (((((.(....).))))) | 35.6 °C | -36.5 kcal/mol
GATTCACGAAAGTGCATC (((.(((....))).))) | 40.2 °C | -26.4 kcal/mol
GATTCACGAAAGTGGATC (((.(((....))).))) | 52.5 °C | -39.1 kcal/mol
GATTCAGGAAACTGGATC (((.(((....))).))) | 41.9 °C | -36.7 kcal/mol
GATTCCGAAAGGAAAATC ((((((....)))..))) | 32.3 °C | -14 kcal/mol
GATTCCGAAAGGATATC ((((((....))).))) | 39.5 °C | -20.7 kcal/mol
GATTCCGGAAACGGAACC (.(((((....))))).) | 40.1 °C | -13.6 kcal/mol
GATTCGCGAAAGCGGATC (((.(((....))).))) | 60.5 °C | -27.7 kcal/mol

Sequence | Tm [1] | folding enthalpy [2]
GATTGACGAAAGTCGATC (((.(((....))).))) | 54.2 °C | -29.6 kcal/mol
GATTGAGAAATCAATC ((((((....)))))) | 45.5 °C | -25.9 kcal/mol
GATTGCCGAAAGGCATC (((.(((....)))))) | 44.6 °C | -10.3 kcal/mol
GATTGCCGAAAGGCGATC (((.(((....))).))) | 61.9 °C | -28.4 kcal/mol
GATTGCGAAAGCAAGATC ((((((....)))..))) | 50.2 °C | -14.8 kcal/mol
GATTGCGAAAGCACAATC ((((((....)))..))) | 32.7 °C | -10.8 kcal/mol
GATTGCGAAAGCACGATC ((((((....)))..))) | 28.7 °C | -7.93 kcal/mol
GATTTACGAAAGTAATC (((.(((....)))))) | 32 °C | -17.8 kcal/mol
GATTTAGAAATAAATC ((((((....)))))) | 34.4 °C | -18.8 kcal/mol
GATTTCCGAAAGGACATC (((.(((....))).))) | 38 °C | -27.1 kcal/mol
GATTTCGGAAACGAAACC (.(((((....))))).) | 35.8 °C | -19.6 kcal/mol
GATTTGAAAAAATC (((((....))))) | 34 °C | -13.9 kcal/mol
GATTTGCGAAAGCAATC (((.(((....)))))) | 40.3 °C | -12.6 kcal/mol
GATTTTGGAAACAAAACC (.(((((....))))).) | 29.6 °C | -24.9 kcal/mol
GATTTTGGAAACAAAATC (((((((....))))))) | 51.7 °C | -46.4 kcal/mol
GCAAAACCGAAAGGTTGC (((..(((....)))))) | 50 °C | -17.7 kcal/mol
GCAAACCGAAAGGTCTGC (((.(((....))).))) | 49.8 °C | -29.8 kcal/mol
GCAAAGCGAAAGCACTGC (((..((....))..))) | 37.7 °C | -13.7 kcal/mol
GCAAAGCGAAAGCATGGC ((.(.((....)).).)) | 38.3 °C | -10.3 kcal/mol
GCAAAGCGAAAGCATTGC ((((.((....)).)))) | 58.9 °C | -21.1 kcal/mol
GCAAAGCGAAAGCCGTGC (((..((....))..))) | 39.9 °C | -11.4 kcal/mol
GCAAAGCGAAAGCCTGGC ((.(.((....)).).)) | 35 °C | -8.7 kcal/mol
GCAAAGCGAAAGCGGTGC (((..((....))..))) | 61.7 °C | -19.8 kcal/mol

Sequence | Tm [1] | folding enthalpy [2]
GCAAAGCGAAAGCGTCGC ((.(.((....)).).)) | 60.2 °C | -23.7 kcal/mol
GCAAAGCGAAAGCTCAGC ((..(((....)))..)) | 33.6 °C | -10.8 kcal/mol
GCAAAGCGAAAGCTCGGC ((..(((....)))..)) | 36.5 °C | -16.6 kcal/mol
GCAAAGCGAAAGCTGCGC ((..(((....)))..)) | 64.3 °C | -28.5 kcal/mol
GCAAAGCGAAAGCTTAGC ((.((((....)))).)) | 57.2 °C | -19 kcal/mol
GCAAATACGAAAGTATGC (((..(((....)))))) | 38.7 °C | -21.6 kcal/mol
GCAAATGAAAATTTGC ((((((....)))))) | 52.3 °C | -45.3 kcal/mol
GCAAATGGAAACATTTGC (((((((....))))))) | 61.8 °C | -40.9 kcal/mol
GCAACACGAAAGTGATGC (((.(((....))).))) | 59 °C | -38.9 kcal/mol
GCAACACGAAAGTGGTGC (((.(((....))).))) | 68.6 °C | -32.2 kcal/mol
GCAACAGGAAACTGTTAC (.(((((....))))).) | 34 °C | -16.7 kcal/mol
GCAACCCCGAAAGGGTGC (((..(((....)))))) | 55.8 °C | -19.2 kcal/mol
GCAACCGAAAGGTAATGC ((((((....)))..))) | 38.6 °C | -20.1 kcal/mol
GCAACCGAAAGGTGTGC ((((((....))).))) | 52.4 °C | -23.2 kcal/mol
GCAACCGAAAGGTGTTGC ((((((....)))..))) | 50 °C | -19 kcal/mol
GCAACCGGAAACGGTCGC ((.((((....)))).)) | 52.8 °C | -29.8 kcal/mol
GCAACCTCGAAAGAGTGC (((..(((....)))))) | 36.9 °C | -21.7 kcal/mol
GCAACGCGAAAGCATCGC ((.(.((....)).).)) | 39.2 °C | -13.5 kcal/mol
GCAACGCGAAAGCATGGC ((.(.((....)).).)) | 33.8 °C | -13.1 kcal/mol
GCAACGCGAAAGCCGTGC (((..((....))..))) | 49 °C | -14.8 kcal/mol
GCAACGCGAAAGCCTGGC ((.(.((....)).).)) | 30.8 °C | -6.76 kcal/mol
GCAACGCGAAAGCGTGC (((.(((....)))))) | 69.1 °C | -14.2 kcal/mol
GCAACGCGAAAGCTATGC (((..((....))..))) | 36.8 °C | -11.6 kcal/mol

Sequence | Tm [1] | folding enthalpy [2]
GCAACGCGAAAGCTTCGC ((.(.((....)).).)) | 30 °C | -8.73 kcal/mol
GCAACGGGAAACCGCTGC (((.(((....))).))) | 51.5 °C | -44 kcal/mol
GCAACTCGAAAGAGTGC (((.(((....)))))) | 55.8 °C | -33.5 kcal/mol
GCAACTGCGAAAGCATGC (((..(((....)))))) | 40.2 °C | -13.5 kcal/mol
GCAACTGGAAACAGTTGC (((((((....))))))) | 67.1 °C | -47.5 kcal/mol
GCAAGAACGAAAGTTTGC (((..(((....)))))) | 42.7 °C | -22.5 kcal/mol
GCAAGAGGAAACTCTCGC ((.((((....)))).)) | 37.6 °C | -25.6 kcal/mol
GCAAGAGGAAACTCTTGC (((((((....))))))) | 64.9 °C | -40.5 kcal/mol
GCAAGCGAAAGCTCTGC ((((((....))).))) | 45.9 °C | -20 kcal/mol
GCAAGCGGAAACGCCTGC (((.(((....))).))) | 54.2 °C | -17.1 kcal/mol
GCAAGCGGAAACGCTCGC ((.((((....)))).)) | 52.7 °C | -22.6 kcal/mol
GCAAGCTCGAAAGAGTGC (((..(((....)))))) | 36.9 °C | -16.9 kcal/mol
GCAAGGCGAAAGCATAGC ((.(.((....)).).)) | 39.6 °C | -14.8 kcal/mol
GCAAGGCGAAAGCCAGGC ((..(((....)))..)) | 52.2 °C | -18.8 kcal/mol
GCAAGGCGAAAGCGTTGC ((((.((....)).)))) | 67.2 °C | -33.1 kcal/mol
GCAAGGGGAAACCCCTGC (((.(((....))).))) | 51.1 °C | -27.4 kcal/mol
GCAAGGGGAAACCCTCGC ((.((((....)))).)) | 45 °C | -23.4 kcal/mol
GCAAGTGGAAACGCTTGC (((((.(....).))))) | 54.9 °C | -39.1 kcal/mol
GCAAGTTCGAAAGAATGC (((..(((....)))))) | 27.3 °C | -11.8 kcal/mol
GCAATAGGAAACCATTGC (((((.(....).))))) | 39.2 °C | -28 kcal/mol
GCAATCACGAAAGTGTGC (((..(((....)))))) | 39.9 °C | -19.5 kcal/mol
GCAATCCGAAAGGACTGC (((.(((....))).))) | 49.8 °C | -17.6 kcal/mol
